Measured values as given in publication PMC7115506 (European Journal of Medicinal Chemistry, 2018).

How the values were obtained:
[1] = system: human leukemia K562 cells; experiment: MTT cytotoxic activity assay, K562; format: cell-based; settings: for enhancement of potency compared to that of 2d: ratio to 2d, K562; for IC50: read-out: IC50 K562, MTT, 48 h
How it was run: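 K562 cells at 5 × 10^4 cells/ml were plated for 2 h, then exposed to test compound at 10–100,000 nM for 48 h. MTT (5 mg/mL stock) was added for a further 4 h and read on a plate reader. DMSO-treated controls were set as 100% viability. IC50 came from nonlinear regression over three independent assays.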

[2] = system: liver cancer HepG2 cells; experiment: MTT cytotoxic activity assay, HepG2; format: cell-based, human; settings: read-out: IC50 HepG2
[3] = system: HUVEC cells; experiment: Tube forming assay on Matrigel; format: cell-based, human; settings: 10 nM, 30 nM, 100 nM; 12 h
[4] = system: K562 cells; experiment: Morphological changes by microscopy; format: cell-based, human; settings: 30 nM
How it was run: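 K562 cells were kept in RPMI-1640 with 10% FBS, 2.05 mM glutamine and 1% penicillin/streptomycin at 37 °C and 5% CO2. They were exposed to test compound at 30 nM, and morphology was compared with DMSO-treated cells.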

[5] = system: K562 cells; experiment: Flow cytometric analysis of apoptosis; format: cell-based, human; settings: 30 nM; 48 h
How it was run: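 K562 cells (RPMI-1640, 10% FBS) were seeded in six-well plates and given DMSO or test compound at 30 or 300 nM for 0, 6, 12, 24 and 48 h. Cells were washed twice in ice-cold PBS, resuspended in binding buffer, then stained with Annexin V-FITC (10 min) and PI at 50 μg/mL (10 min) at room temperature in the dark. Flow cytometry with quadrant statistics.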

[6] = system: HepG2 cells; experiment: Transwell assay; format: cell-based, human; settings: 10 nM, 30 nM, 100 nM; 24 h
[7] = system: HepG2 cells; experiment: Wound healing assay; format: cell-based, human; settings: 48 h, DMSO 184.89 μm

Compound	enhancement of potency compared to that of 2d [1]	IC50 [2] [nM]	IC50 [1] [nM]	further results
COc1ccc(-c2ccc3c(c2)C(=O)C(=O)N3Cc2ccccc2OC)cc1 [2o, 1-(2-methoxybenzyl)-5-(4-methoxyphenyl)indoline-2,3-dione]	8–25 folds	–	–	–
1-(3,5-dimethylbenzyl)-5-(4-methoxyphenyl)indoline-2,3-dione [2p]	–	410 ± 30	140 ± 30	–
1-(4-methoxybenzyl)-5-(thiophen-3-yl)indoline-2,3-dione [compound 4r]	–	3670 ± 1400	80 ± 40	–
COc1ccc(CN2C(=O)C(=O)c3cc(-c4ccc(C(C)(C)C)cc4)ccc32)cc1 [compound 4e, 5-(4-(tert-butyl)phenyl)-1-(4-methoxybenzyl)indoline-2,3-dione]	–	–	–	drop of cytotoxic activity from that of 4k ([1]; ratio to 4k): 15 folds
(Z)-methyl 2-(1-(4-methoxybenzyl)-5-(4-methoxyphenyl)-2-oxoindolin-3-ylidene)acetate [5e]	–	4730 ± 1240	1900 ± 140	–
COc1ccc(-c2ccc3c(c2)C(=O)C(=O)N3Cc2ccc3c(c2)OCO3)cc1 [2v, 1-(benzo[d] [1, 3]dioxol-5-ylmethyl)-5-(4-methoxyphenyl)indoline-2,3-dione]	8–25 folds	–	–	–
COc1ccc(-c2ccc3c(c2)C(=O)C(=O)N3Cc2ccc(OC)c(OC)c2)cc1 [2q, 1-(3,4-dimethoxybenzyl)-5-(4-methoxyphenyl)indoline-2,3-dione]	8–25 folds	–	–	–
(Z)-ethyl 2-(1-(4-methoxybenzyl)-5-(4-methoxyphenyl)-2-oxoindolin-3-ylidene)acetate [5d]	–	3390 ± 270	1240 ± 540	–
COc1ccc(CN2C(=O)C(=O)c3cc(-c4ccc(OC)cc4)ccc32)cc1 [compound 2m, 1-(4-methoxybenzyl)-5-(4-methoxyphenyl)indoline-2,3-dione]	8–25 folds	–	–	effect on tube formation of HUVEC cells [3]: could inhibit the angiogenesis of HUVEC cells and have a dose-dependent inhibitory effect; morphological change: elongated cells (G2/M arrest morphology) ([4]; 6 h, vs DMSO-treated cells): elongated cells increased significantly; morphological change: apoptotic cells ([4]; 24 h): apoptotic cells were clearly observed; apoptotic rate of K562 cells [5]: 43.4%; effect on HepG2 cells migration (transwell) [6]: could inhibit the HepG2 cells migration and have a dose-dependent inhibitory effect; The distance of migration ([7]; 10 nM): 162.89 μm; The distance of migration ([7]; 30 nM): 135.22 μm; The distance of migration ([7]; 100 nM): 96.24 μm
